Test results published in ChEMBL document CHEMBL3392992, “Synthesis, antiproliferative activity, and in silico insights of new 3-benzoylamino-benzo[b]thiophene derivatives” (Eur J Med Chem, 2015).

How the values were obtained:
[1] = tested on: HeLa; assay: Antiproliferative activity against human HeLa cells assessed as reduction in cell proliferation after 48 hrs by MTT assay; format: functional
Outline: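 HeLa cells grown with FBS, 2 mM L-glutamine, penicillin/streptomycin at 37 °C, 5% CO2, seeded at 1.0 × 10^4 cells/cm2 (approx.). After 24 h, medium switched to 5% FBS medium with compounds diluted from 20 mM DMSO stocks, 50 to 0.05 µM, final DMSO ≤0.25% (vehicle control). Incubated 48 h. MTT 0.5 mg/mL for 4 h at 37 °C, formazan dissolved in DMSO, OD 570 nm. GI50 by linear regression of percent growth vs control. Three experiments, each in quadruplicate.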

[2] = tested on: HeLa; assay: Toxicity against human HeLa cells assessed as effect on cell membrane integrity at 1 to 20 uM after 48 hrs by trypan blue dye exclusion method; format: cell-based
[3] = tested on: HeLa; assay: Induction of cell cycle arrest in human HeLa cells assessed as increase in accumulation at subG0/G1 phase after 24 to 48 hrs by propidium iodide staining based flow cytometry; format: functional; settings: TDE = time-dependent effect

| Structure (SMILES) | GI50 [1] [µM] | Activity [2] | Activity [3] |
| --- | --- | --- | --- |
| CCOC(=O)c1sc2ccc(N)cc2c1NC(=O)c1ccc(OC)cc1 | > 50 | Non-toxic | – |
| CCOC(=O)c1sc2ccc(NCc3nc[nH]c3C)cc2c1NC(=O)c1ccc(OC)cc1 | 8.22 | Non-toxic | – |
| CCOC(=O)c1sc2ccc(NCc3nc[nH]c3C)cc2c1NC(=O)c1ccc(C(F)(F)F)cc1 | 12.8 | Non-toxic | – |
| CCOC(=O)c1sc2ccc(N)cc2c1NC(=O)c1ccccc1 | > 50 | Non-toxic | – |
| CCOC(=O)c1sc2ccc(N)cc2c1NC(=O)c1cc(OC)c(OC)c(OC)c1 | 4.66 | Non-toxic | tde |
| CCOC(=O)c1sc2ccc(NCc3nc[nH]c3C)cc2c1NC(=O)c1ccc(F)c(Cl)c1 | 2.91 | Non-toxic | tde |
| CCOC(=O)c1sc2ccc(NCc3nc[nH]c3C)cc2c1NC(=O)c1ccccc1 | 23.3 | Non-toxic | – |
| CCOC(=O)c1sc2ccc(NCc3c[nH]cn3)cc2c1NC(=O)c1cc(OC)c(OC)c(OC)c1 | 6.79 | Non-toxic | – |
| CCOC(=O)c1sc2ccc(NCc3c[nH]cn3)cc2c1NC(=O)c1ccc(C)cc1 | 11.7 | Non-toxic | – |
| CCOC(=O)c1sc2ccc(N)cc2c1NC(=O)c1ccc(C(F)(F)F)cc1 | 6.68 | Non-toxic | – |
| CCOC(=O)c1sc2ccc(NCc3c[nH]cn3)cc2c1NC(=O)c1ccccc1 | 17.9 | Non-toxic | – |
| CCOC(=O)c1sc2ccc(NCc3nc[nH]c3C)cc2c1NC(=O)c1ccc(C)cc1 | 11.4 | Non-toxic | – |
| CCOC(=O)c1sc2ccc(NCc3c[nH]cn3)cc2c1NC(=O)c1ccc(C(F)(F)F)cc1 | 16.8 | Non-toxic | – |
| CCOC(=O)c1sc2ccc(NCc3c[nH]cn3)cc2c1NC(=O)c1ccc(F)c(Cl)c1 | 10.7 | Non-toxic | – |
| CCOC(=O)c1sc2ccc(N)cc2c1NC(=O)c1ccc(F)c(Cl)c1 | 12.3 | Non-toxic | – |
| CCOC(=O)c1sc2ccc(NCc3c[nH]cn3)cc2c1NC(=O)c1ccc(OC)cc1 | 12.9 | Non-toxic | – |
| CCOC(=O)c1sc2ccc(N)cc2c1NC(=O)c1ccc(C)cc1 | 24.4 | Non-toxic | – |
| CCOC(=O)c1sc2ccc(NCc3nc[nH]c3C)cc2c1NC(=O)c1cc(OC)c(OC)c(OC)c1 | 2.23 | Non-toxic | tde |
